Results published in the EternaBench riboswitch data.

System: MS2 coat protein
Experiment: apparent Kd, MS2 coat protein; higher = weaker binding; RNA-MaP array; tryptophan 2.4 mM where present
Method in brief: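 Each design was made on Illumina sequencing-chip clusters by stalled E. coli RNA polymerase and titrated with SNAP-549-labelled MS2 coat protein from 0.7 or 1.5 nM, doubling to 3 µM, in the absence and then the presence of constant ligand. The buffer was 100 mM Tris-HCl pH 7.5, 80 mM KCl, 4 mM MgCl2, BSA, DTT, yeast tRNA and Tween-20. The apparent Kd is the median of filtered per-cluster fits of binding curves, with green signal normalised to red-channel RNA signal and control-cluster median Fmax.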

[1] = designed as: OFF switch for tryptophan, no ligand
[2] = ligand present: tryptophan, designed as: OFF switch for tryptophan
[3] = designed as: ON switch for tryptophan, no ligand
[4] = ligand present: tryptophan, designed as: ON switch for tryptophan

Sequence	apparent Kd [1] [nM]	apparent Kd [2] [nM]	apparent Kd [3] [nM]	apparent Kd [4] [nM]
AGUUUAGACACGGCCGCCACUCGUGACAGAUUUCGCAGUGGUCUACAUGAGGAUCACCCAUGUCUGAGGACCGGGUGUUGAGUUU	144	433	–	–
GGUUGGUCCUCACAUGAGGAUCACCCAUGUCGAGGACCGGUACGGCCGCCACUCGAUUGUACCAGGGCUUAAGAGCCUAUGAGCA	11.1	8.44	–	–
UAUAUAUAUCACUAACUGUUCUUGAGGUCUCGAGGACCGGUACGGCCGCCACUCGUACCGCCUCACAUGAGGAUCACCCAUGUCC	63	59.1	–	–
CCACUUUCUUUUAUCUUUCUUUCUUUGUUACGAGGACCGGUACGGCCGCCACUCGUGGUGUGUGGUACAUGAGGAUCACCCAUGU	–	–	23.7	22.4
AUGGUAAGAACAUGAGGAUCACCCAUGUGACGAGGACCGGUACGGCCGCCACUCGUACCUUAGUCGUCGAACAGAGGAUUCAUGU	–	–	89.2	66
UCAUAAGUACCGGUCCUCAGAUCCUCAUGACGAGGACCGGUACGGCCGCCACUCGAAACAUGAGGAUCACCCAUGUAAUAACAUU	20.9	18.5	–	–
AAUUAUCAGUCGGCCGCCACUGACACAUGAGGAUCACCCAUGUAACAUGGGUAAAAUUAACUGAACAGGACCGGGACAAAGGCUA	378	499	–	–
CCAUGCAGGUCGGCCGCCACUACACACAUGAGGAUCACCCAUGUAGUUACUGGGUGAAGUGGCAGUAGGACCGGGACCUGCACAU	–	–	311	729
UAAGUUAGGGCGGCCGCCACUCGAACAUGAGGAUCACCCAUGUAAAUUAAUUAAAGGACAUGAAUGAGGACCGGGCCAAGUUAGA	–	–	15.7	13.4
GUUUUAUACUCGGCCGCCACUGAGAGAGUCAUGUAAACAUGAGGAUCACCCAUGUAAUAUAUAUACAGGACCGGGAGUAGGGUAA	12.9	15.4	–	–
GGGUGGUAGGCGGCCGCCACUGAUUUUCAUUCCUAGAUGACAUGAGGAUCACCCAUGUUUAUGGGCAGGACCGGGCCUGCUGUGG	–	–	62.7	55.7
UGGGUACCGACGGCCGCCACUGAAUAUAGACAUGAGGAUCACCCAUGUAGAGAUCCUAGAAUAAACAGGACCGGGUCUGGUGCUA	220	362	–	–
UCGUGUCUAUUGGUUUAGCUUUAAUCGUUACGAGGACCGGUACGGCCGCCACUCGAUUUAACAUGAGGAUCACCCAUGUACUCUC	19	21.2	–	–
CGUAUUGGAAACAGUACGAGUGAUCCGGUCCGAGGACCGGUACGGCCGCCACUCGAUAUAAAUAAACAUGAGGAUCACCCAUGUA	16.2	25.7	–	–
GGCCAUGGAAACAUGGCGGCGGCAUAAGCGCGAGGACCGGUACGGCCGCCACUCGGGCGACAUGAGGAUCACCCAUGUUCCUCAU	317	541	–	–
GUACACUAGUCGGCCGCCACUGUUACAUGAGGAUCACCCAUGUAGGAUCACCCAUGACAUGAGGAUAGGACCGGGACGCAUGAGG	45	41.3	–	–
CACGAAAGAUCGGCCGCCACUCAUGUUUCUUACAUGAGGAUCACCCAUGUAUUUUCUUUCUUUUAGAGGACCGGGAUCGAGCGUG	–	–	40.8	18.4
UUUAUUAUUGACUCGUUUUGGUAUUAAGAACGAGGACCGGUACGGCCGCCACUCGUGAUAUACAUGAGGAUCACCCAUGUUAGCA	–	–	15.1	15.5
